In ChEMBL document CHEMBL4680235, “Structure-based discovery of novel 4-(2-fluorophenoxy)quinoline derivatives as c-Met inhibitors using isocyanide-involved multicomponent reactions” (Eur J Med Chem, 2020):

Assays:
NCI-H460 [1] = experiment: Antiproliferative activity against human NCI-H460 cells assessed as reduction in cell viability measured after 72 hrs by MTT assay; conditions: NCI-H460, 72 h
HT-29 [2] = experiment: Antiproliferative activity against human HT-29 cells assessed as reduction in cell viability measured after 72 hrs by MTT assay; conditions: HT-29, 72 h
MKN-45 = experiment: Antiproliferative activity against human MKN-45 cells assessed as reduction in cell viability measured after 72 hrs by MTT assay; conditions: MKN-45, 72 h
MDA-MB-231 [3] = experiment: Antiproliferative activity against human MDA-MB-231 cells assessed as reduction in cell viability measured after 72 hrs by MTT assay; conditions: MDA-MB-231, 72 h
[4] = target: Hepatocyte growth factor receptor (Homo sapiens, UniProt P08581); experiment: Inhibition of c-MET (unknown origin) using poly (Glu, Tyr) 4:1 as substrate measured after 30 mins by HTRF assay
Hepatocyte growth factor receptor, sequence (P08581 whole entry): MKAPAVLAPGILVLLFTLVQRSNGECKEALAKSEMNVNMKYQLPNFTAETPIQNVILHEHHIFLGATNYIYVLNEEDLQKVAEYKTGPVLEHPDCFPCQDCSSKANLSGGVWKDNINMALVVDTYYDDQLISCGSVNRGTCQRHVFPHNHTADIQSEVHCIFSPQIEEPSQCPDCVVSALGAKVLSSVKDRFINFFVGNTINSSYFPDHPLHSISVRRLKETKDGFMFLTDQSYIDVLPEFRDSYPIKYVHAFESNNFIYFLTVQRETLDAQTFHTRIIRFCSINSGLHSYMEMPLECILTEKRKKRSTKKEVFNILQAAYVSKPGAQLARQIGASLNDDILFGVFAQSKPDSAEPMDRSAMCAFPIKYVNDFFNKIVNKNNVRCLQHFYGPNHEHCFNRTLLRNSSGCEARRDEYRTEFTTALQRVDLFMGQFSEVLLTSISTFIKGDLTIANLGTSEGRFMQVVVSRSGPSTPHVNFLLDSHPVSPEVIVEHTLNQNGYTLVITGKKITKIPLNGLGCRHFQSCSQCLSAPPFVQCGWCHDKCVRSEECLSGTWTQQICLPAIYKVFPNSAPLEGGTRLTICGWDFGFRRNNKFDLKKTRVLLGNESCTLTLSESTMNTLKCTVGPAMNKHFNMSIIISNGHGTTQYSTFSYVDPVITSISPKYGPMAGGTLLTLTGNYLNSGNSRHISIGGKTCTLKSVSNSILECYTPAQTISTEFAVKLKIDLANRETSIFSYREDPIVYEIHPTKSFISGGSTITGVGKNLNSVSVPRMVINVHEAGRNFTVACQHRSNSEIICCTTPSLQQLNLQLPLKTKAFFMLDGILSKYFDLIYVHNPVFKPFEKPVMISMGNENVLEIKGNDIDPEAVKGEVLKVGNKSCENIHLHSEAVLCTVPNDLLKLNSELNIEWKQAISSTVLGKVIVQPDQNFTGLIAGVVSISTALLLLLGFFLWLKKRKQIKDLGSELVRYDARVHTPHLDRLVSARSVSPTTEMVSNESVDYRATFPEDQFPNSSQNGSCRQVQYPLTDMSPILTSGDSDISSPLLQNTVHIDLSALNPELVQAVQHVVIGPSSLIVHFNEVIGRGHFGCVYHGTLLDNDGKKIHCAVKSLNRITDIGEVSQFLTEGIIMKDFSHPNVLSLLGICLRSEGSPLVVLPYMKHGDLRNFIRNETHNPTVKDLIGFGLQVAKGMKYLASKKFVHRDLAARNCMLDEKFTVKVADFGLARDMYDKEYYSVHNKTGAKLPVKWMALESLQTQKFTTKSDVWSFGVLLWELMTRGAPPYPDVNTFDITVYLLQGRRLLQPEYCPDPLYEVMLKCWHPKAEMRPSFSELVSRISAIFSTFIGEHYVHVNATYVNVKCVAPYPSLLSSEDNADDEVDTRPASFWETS

NCI-H460 [5] = experiment: Potency index, ratio of foretinib IC50 to test compound IC50 for antiproliferative activity against human NCI-H460 cells; type: functional
HT-29 [6] = experiment: Potency index, ratio of foretinib IC50 to test compound IC50 for antiproliferative activity against human HT-29 cells; type: functional
MDA-MB-231 [7] = experiment: Potency index, ratio of foretinib IC50 to test compound IC50 for antiproliferative activity against human MDA-MB-231 cells; type: functional
[8] = target: Mast/stem cell growth factor receptor Kit (Homo sapiens, UniProt P10721); experiment: Inhibition of c-Kit (unknown origin)
Mast/stem cell growth factor receptor Kit, sequence (P10721 whole entry): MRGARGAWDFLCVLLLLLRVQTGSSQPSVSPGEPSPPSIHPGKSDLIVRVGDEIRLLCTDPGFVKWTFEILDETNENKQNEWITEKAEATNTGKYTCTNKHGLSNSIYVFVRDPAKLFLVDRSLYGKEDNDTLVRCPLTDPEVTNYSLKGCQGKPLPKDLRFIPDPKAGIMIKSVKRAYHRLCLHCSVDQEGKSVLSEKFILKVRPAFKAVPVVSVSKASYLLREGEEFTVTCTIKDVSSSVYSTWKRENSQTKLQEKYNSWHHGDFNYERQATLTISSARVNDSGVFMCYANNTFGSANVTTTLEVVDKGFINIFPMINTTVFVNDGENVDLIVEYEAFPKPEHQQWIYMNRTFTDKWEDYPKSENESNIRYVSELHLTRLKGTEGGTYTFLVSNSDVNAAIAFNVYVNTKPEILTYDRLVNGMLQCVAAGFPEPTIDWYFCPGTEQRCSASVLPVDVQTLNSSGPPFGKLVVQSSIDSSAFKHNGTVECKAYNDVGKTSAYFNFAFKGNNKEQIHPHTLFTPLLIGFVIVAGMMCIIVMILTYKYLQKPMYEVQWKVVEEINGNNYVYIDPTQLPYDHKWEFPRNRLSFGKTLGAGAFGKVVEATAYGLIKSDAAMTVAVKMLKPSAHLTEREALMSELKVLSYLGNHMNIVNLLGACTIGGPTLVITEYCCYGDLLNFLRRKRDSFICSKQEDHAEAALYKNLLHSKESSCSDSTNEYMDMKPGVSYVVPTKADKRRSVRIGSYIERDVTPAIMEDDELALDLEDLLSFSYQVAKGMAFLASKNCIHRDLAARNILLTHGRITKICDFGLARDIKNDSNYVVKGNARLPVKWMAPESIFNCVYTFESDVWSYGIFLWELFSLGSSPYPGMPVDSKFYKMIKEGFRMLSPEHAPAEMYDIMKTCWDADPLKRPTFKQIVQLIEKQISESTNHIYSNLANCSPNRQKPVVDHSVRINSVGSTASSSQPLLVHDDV
Method in brief: (§1)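 HTRF kinase assay with purified kinase protein on preloaded poly(Glu,Tyr) 4:1 substrate, 20 mg/mL. ATP at 10 mM (solution added) in buffer of 50 mM HEPES pH 7.0 with DTT, MgCl₂, MnCl₂ and 0.1% NaN₃. Compounds diluted in 1% DMSO. Reaction ran 30 min at 25 °C. Percent inhibition computed against no-enzyme (min) and full-activity (max) wells. IC50 taken from the inhibition curves.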

[9] = target: T1, Receptor-type tyrosine-protein kinase FLT3 (Homo sapiens, UniProt P36888); experiment: Inhibition of FLT3 (unknown origin)
T1 sequence (P36888 whole entry): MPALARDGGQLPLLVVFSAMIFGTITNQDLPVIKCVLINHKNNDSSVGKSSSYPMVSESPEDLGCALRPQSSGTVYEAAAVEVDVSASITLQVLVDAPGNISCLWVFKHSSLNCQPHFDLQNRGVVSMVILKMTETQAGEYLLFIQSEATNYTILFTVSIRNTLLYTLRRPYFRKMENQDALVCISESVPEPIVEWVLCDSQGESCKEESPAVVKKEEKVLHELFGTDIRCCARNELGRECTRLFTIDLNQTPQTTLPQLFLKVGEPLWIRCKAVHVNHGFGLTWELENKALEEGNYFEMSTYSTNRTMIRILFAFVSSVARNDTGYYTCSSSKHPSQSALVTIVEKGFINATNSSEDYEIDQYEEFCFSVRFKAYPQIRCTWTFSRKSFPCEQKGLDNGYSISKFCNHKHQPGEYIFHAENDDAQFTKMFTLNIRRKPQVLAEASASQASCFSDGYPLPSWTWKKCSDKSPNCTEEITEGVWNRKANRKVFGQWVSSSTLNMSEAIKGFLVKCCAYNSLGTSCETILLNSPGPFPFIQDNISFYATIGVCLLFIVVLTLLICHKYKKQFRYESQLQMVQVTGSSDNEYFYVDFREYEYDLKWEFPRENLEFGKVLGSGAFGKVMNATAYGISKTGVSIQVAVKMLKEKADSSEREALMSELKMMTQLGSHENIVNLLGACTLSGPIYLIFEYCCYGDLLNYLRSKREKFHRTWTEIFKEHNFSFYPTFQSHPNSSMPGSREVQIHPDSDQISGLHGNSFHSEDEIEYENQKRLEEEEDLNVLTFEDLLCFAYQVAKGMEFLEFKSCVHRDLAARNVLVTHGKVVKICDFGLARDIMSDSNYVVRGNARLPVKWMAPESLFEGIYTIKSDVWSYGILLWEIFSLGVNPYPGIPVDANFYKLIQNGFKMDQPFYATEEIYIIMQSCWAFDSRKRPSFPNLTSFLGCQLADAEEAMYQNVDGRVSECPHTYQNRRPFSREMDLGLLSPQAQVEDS

[10] = target: Macrophage-stimulating protein receptor (Homo sapiens, UniProt Q04912); experiment: Inhibition of Ron (unknown origin); method in brief: as §1
Macrophage-stimulating protein receptor, sequence (Q04912 25-304 limits assumed): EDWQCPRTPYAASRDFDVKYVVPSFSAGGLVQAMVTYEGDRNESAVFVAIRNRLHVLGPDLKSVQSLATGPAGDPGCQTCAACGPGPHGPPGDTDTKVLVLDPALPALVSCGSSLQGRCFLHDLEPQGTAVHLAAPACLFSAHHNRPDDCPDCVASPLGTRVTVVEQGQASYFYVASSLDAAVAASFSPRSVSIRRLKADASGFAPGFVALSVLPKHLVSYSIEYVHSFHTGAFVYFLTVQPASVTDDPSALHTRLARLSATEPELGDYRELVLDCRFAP
Macrophage-stimulating protein receptor, sequence (Q04912 310-1400 limits assumed): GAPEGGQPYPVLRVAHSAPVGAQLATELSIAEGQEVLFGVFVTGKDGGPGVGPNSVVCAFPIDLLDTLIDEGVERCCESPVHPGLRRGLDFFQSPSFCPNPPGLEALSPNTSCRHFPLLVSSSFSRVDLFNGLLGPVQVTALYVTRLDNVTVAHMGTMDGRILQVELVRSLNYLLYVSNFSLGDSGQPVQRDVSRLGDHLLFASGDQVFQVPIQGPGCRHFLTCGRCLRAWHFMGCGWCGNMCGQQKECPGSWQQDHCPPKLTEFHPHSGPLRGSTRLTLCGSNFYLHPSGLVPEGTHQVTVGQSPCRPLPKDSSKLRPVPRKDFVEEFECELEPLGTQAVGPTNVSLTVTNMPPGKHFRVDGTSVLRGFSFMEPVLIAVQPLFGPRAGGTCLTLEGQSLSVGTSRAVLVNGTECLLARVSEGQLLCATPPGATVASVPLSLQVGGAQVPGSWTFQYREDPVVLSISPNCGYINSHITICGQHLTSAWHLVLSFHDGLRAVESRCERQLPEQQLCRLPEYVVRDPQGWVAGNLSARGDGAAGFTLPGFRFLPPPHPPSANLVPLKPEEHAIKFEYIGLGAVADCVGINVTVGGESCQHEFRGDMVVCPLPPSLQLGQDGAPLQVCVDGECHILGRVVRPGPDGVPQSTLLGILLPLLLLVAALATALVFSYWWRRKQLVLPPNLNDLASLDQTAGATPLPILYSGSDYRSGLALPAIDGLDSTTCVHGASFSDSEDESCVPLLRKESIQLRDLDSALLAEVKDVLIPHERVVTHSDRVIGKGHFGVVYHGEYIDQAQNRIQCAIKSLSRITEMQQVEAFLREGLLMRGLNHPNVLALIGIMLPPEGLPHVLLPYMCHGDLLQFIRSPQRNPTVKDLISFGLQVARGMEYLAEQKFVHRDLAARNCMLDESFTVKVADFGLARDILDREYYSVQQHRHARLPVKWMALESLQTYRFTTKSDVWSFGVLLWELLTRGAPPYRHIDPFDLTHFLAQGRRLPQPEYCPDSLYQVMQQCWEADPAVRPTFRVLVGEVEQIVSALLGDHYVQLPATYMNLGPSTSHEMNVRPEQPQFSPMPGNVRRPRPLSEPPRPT

[11] = target: Vascular endothelial growth factor receptor 2 (Homo sapiens, UniProt P35968); experiment: Inhibition of VEGFR2 (unknown origin)
Vascular endothelial growth factor receptor 2, sequence (P35968 whole entry): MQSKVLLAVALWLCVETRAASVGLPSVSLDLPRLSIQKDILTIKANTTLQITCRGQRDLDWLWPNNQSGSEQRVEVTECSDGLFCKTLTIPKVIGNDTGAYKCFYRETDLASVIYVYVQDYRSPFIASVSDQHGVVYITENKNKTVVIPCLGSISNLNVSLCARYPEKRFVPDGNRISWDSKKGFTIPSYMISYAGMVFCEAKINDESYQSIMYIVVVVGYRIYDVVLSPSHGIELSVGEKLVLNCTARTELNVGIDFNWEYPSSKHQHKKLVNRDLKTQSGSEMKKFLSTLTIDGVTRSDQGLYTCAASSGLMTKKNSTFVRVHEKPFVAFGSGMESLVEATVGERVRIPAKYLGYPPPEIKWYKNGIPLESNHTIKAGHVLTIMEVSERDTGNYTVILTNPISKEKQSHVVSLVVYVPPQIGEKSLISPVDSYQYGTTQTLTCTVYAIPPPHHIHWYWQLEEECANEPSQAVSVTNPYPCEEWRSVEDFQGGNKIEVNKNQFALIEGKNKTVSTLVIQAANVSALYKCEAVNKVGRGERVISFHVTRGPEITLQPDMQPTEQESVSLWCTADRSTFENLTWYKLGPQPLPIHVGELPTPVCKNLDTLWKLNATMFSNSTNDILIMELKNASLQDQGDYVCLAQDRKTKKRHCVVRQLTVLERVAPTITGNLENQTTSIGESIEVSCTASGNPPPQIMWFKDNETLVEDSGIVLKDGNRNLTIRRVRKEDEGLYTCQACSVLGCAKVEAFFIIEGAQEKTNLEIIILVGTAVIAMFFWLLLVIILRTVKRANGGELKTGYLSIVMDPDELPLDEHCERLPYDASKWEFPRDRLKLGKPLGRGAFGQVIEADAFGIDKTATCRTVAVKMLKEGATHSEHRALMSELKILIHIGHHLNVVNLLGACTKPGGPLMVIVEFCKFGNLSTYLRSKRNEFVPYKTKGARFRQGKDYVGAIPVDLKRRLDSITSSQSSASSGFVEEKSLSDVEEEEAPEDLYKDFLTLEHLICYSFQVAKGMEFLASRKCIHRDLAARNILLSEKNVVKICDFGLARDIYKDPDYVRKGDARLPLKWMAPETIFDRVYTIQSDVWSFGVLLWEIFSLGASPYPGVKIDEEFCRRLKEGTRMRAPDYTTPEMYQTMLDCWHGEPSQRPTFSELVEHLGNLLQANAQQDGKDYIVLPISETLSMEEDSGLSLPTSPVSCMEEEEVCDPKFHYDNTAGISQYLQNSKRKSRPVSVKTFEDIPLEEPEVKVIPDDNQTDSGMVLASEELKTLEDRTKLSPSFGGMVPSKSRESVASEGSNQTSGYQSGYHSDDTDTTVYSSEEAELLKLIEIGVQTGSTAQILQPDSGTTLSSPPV

[12] = target: Vascular endothelial growth factor receptor 3 (Homo sapiens, UniProt P35916); experiment: Inhibition of Flt4 (unknown origin); method in brief: as §1
[13] = target: Epidermal growth factor receptor (Homo sapiens, UniProt P00533); experiment: Inhibition of EGFR (unknown origin); method in brief: as §1
NCI-H460 [14] = experiment: Antiproliferative activity against human NCI-H460 cells assessed as reduction in cell viability hrs by MTT assay; type: functional, cell-based; conditions: TDE = time-dependent effect

SMILES | IC50 (NCI-H460 [1]) | IC50 (HT-29 [2]) | IC50 (MKN-45) | IC50 (MDA-MB-231 [3]) | further results
COc1cc2nccc(Oc3ccc(NC(=O)C(OC(=O)c4ccc(Br)cc4)C(C)(C)C)cc3F)c2cc1OC (stereo unspecified) | 480 nM | 560 nM | 750 nM | 900 nM | –
COc1cc2nccc(Oc3ccc(NC(=O)C(C)OC(=O)c4cccs4)cc3F)c2cc1OC (stereo unspecified) | 2460 nM | 4020 nM | 6390 nM | 8240 nM | –
COc1cc2nccc(Oc3ccc(NC(=O)C(OC(=O)c4ccc(C(C)(C)C)cc4)C(C)(C)C)cc3F)c2cc1OC (stereo unspecified) | 2060 nM | 2450 nM | 3950 nM | 4450 nM | –
COc1cc2nccc(Oc3ccc(NC(=O)C(OC(=O)c4ccccc4F)C(C)(C)C)cc3F)c2cc1OC (stereo unspecified) | 210 nM | 240 nM | 380 nM | 440 nM | –
COc1cc2nccc(Oc3ccc(NC(=O)C(C)OC(=O)C4CCCC4)cc3F)c2cc1OC (stereo unspecified) | 15200 nM | 24600 nM | 28200 nM | – | –
COc1cc2nccc(Oc3ccc(NC(=O)C(OC(=O)c4ccco4)C(C)(C)C)cc3F)c2cc1OC (stereo unspecified) | 2680 nM | 2960 nM | – | 3560 nM | –
COc1cc2nccc(Oc3ccc(NC(=O)C(OC(=O)c4ccccc4)c4ccccc4)cc3F)c2cc1OC (stereo unspecified) | 22400 nM | 25600 nM | – | – | –
COc1cc2nccc(Oc3ccc(NC(=O)C(C)OC(=O)c4ccc5ccccc5c4)cc3F)c2cc1OC (stereo unspecified) | 9430 nM | 11600 nM | 15600 nM | 13300 nM | –
COc1cc2nccc(Oc3ccc(NC(=O)C(C)OC(=O)c4ccccc4)cc3F)c2cc1OC (stereo unspecified) | 1290 nM | 1920 nM | 2390 nM | 3210 nM | –
COc1cc2nccc(Oc3ccc(NC(=O)C(OC(=O)c4cccs4)C(C)(C)C)cc3F)c2cc1OC (stereo unspecified) | 960 nM | 1260 nM | 1700 nM | 1890 nM | –
COc1cc2nccc(Oc3ccc(NC(=O)[C@H](OC(=O)c4ccc(F)cc4)C(C)(C)C)cc3F)c2cc1OC | – | – | – | – | IC50 [4]: 2.56 nM
COc1cc2nccc(Oc3ccc(NC(=O)C(OC(=O)C4CCCC4)C(C)(C)C)cc3F)c2cc1OC (stereo unspecified) | 11600 nM | 9270 nM | 11500 nM | 14000 nM | –
COc1cc2nccc(Oc3ccc(NC(=O)C(OC(=O)c4ccc(C(F)(F)F)cc4)C(C)(C)C)cc3F)c2cc1OC (stereo unspecified) | 1840 nM | 2160 nM | 2870 nM | 3520 nM | –
COc1cc2nccc(Oc3ccc(NC(=O)C(OC(=O)c4ccccc4)C4CCCCC4)cc3F)c2cc1OC (stereo unspecified) | 10300 nM | 15600 nM | 20500 nM | 18000 nM | –
COc1cc2nccc(Oc3ccc(NC(=O)C(N(C(=O)c4ccc(F)cc4)c4ccc(F)cc4)C(C)(C)C)cc3F)c2cc1OC (stereo unspecified) | 8420 nM | 10200 nM | 12400 nM | 14800 nM | –
COc1cc2nccc(Oc3ccc(NC(=O)C(OC(=O)c4ccccc4Cl)C(C)(C)C)cc3F)c2cc1OC (stereo unspecified) | 220 nM | 290 nM | 460 nM | 760 nM | –
CCCC(OC(=O)c1ccccc1)C(=O)Nc1ccc(Oc2ccnc3cc(OC)c(OC)cc23)c(F)c1 (stereo unspecified) | 890 nM | 1240 nM | 1870 nM | 2480 nM | –

SMILES | IC50 (NCI-H460 [1]) | IC50 (HT-29 [2]) | IC50 (MKN-45) | IC50 (MDA-MB-231 [3]) | further results
COc1cc2nccc(Oc3ccc(NC(=O)C(OC(=O)c4ccc(Cl)c(Cl)c4)C(C)(C)C)cc3F)c2cc1OC (stereo unspecified) | 780 nM | 900 nM | 1120 nM | 1560 nM | –
COc1ccc(C(=O)OC(C(=O)Nc2ccc(Oc3ccnc4cc(OC)c(OC)cc34)c(F)c2)C(C)(C)C)cc1 (stereo unspecified) | 1250 nM | 1540 nM | 1860 nM | 2580 nM | –
COc1cc2nccc(Oc3ccc(NC(=O)C(OC(=O)c4ccc(Cl)cc4)C(C)(C)C)cc3F)c2cc1OC (stereo unspecified) | 200 nM | 240 nM | 320 nM | 480 nM | –
COc1cc2nccc(Oc3ccc(NC(=O)C(OC(=O)c4cc(OC)c(OC)c(OC)c4)C(C)(C)C)cc3F)c2cc1OC (stereo unspecified) | 2700 nM | 3030 nM | 3870 nM | 4920 nM | –
CCCCN(C(=O)c1ccc(F)cc1)C(C(=O)Nc1ccc(Oc2ccnc3cc(OC)c(OC)cc23)c(F)c1)C(C)(C)C (stereo unspecified) | 470 nM | 520 nM | 680 nM | 860 nM | –
COc1cc2nccc(Oc3ccc(NC(=O)C(N(C(=O)c4ccc(F)cc4)C4CCCCC4)C(C)(C)C)cc3F)c2cc1OC (stereo unspecified) | 4340 nM | 5350 nM | 6650 nM | 8480 nM | –
COc1cc2nccc(Oc3ccc(NC(=O)C(OC(=O)c4ccccc4)C(C)(C)C)cc3F)c2cc1OC (stereo unspecified) | 400 nM | 450 nM | 560 nM | 650 nM | –
COc1cc2nccc(Oc3ccc(NC(=O)C(OC(=O)c4ccc5ccccc5c4)C(C)(C)C)cc3F)c2cc1OC (stereo unspecified) | 3340 nM | 4380 nM | – | 6750 nM | –
COc1cc2nccc(Oc3ccc(NC(=O)[C@@H](OC(=O)c4ccc(F)cc4)C(C)(C)C)cc3F)c2cc1OC | – | – | – | – | IC50 [4]: 2.49 nM
COc1cc2nccc(Oc3ccc(NC(=O)C(OC(=O)c4ccc(F)cc4)C(C)(C)C)cc3F)c2cc1OC (racemic) | 140 nM | 200 nM | 260 nM | 420 nM | IC50 [4]: 2.43 nM; Ratio IC50 (NCI-H460 [5]): 1.7; Ratio IC50 (HT-29 [6]): 1.3; Ratio IC50 (MDA-MB-231 [7]): 1.6; IC50 [8]: 4.42 nM; IC50 [9]: 6.15 nM; IC50 [10]: 18.6 nM; IC50 [11]: 295 nM; IC50 [12]: 540 nM; IC50 [13]: > 10000 nM; Activity (NCI-H460 [14]): Tde
COc1cc2nccc(Oc3ccc(NC(=O)C(OC(=O)c4ccc(C)cc4)C(C)(C)C)cc3F)c2cc1OC (stereo unspecified) | 780 nM | 850 nM | 1080 nM | 1420 nM | –
COc1cc2nccc(Oc3ccc(NC(=O)C(NC(=O)c4ccc(F)cc4)C(C)(C)C)cc3F)c2cc1OC (stereo unspecified) | 380 nM | 440 nM | 650 nM | 960 nM | –
COc1ccc(N(C(=O)c2ccc(F)cc2)C(C(=O)Nc2ccc(Oc3ccnc4cc(OC)c(OC)cc34)c(F)c2)C(C)(C)C)cc1OC (stereo unspecified) | 6420 nM | 6210 nM | 7520 nM | 8870 nM | –
COc1cc2nccc(Oc3ccc(NC(=O)C(N(C(=O)c4ccc(F)cc4)C(C)(C)C)C(C)(C)C)cc3F)c2cc1OC (stereo unspecified) | 1300 nM | 1450 nM | 1580 nM | 1700 nM | –
COc1cc2nccc(Oc3ccc(NC(=O)C(OC(=O)c4cccc(F)c4)C(C)(C)C)cc3F)c2cc1OC (stereo unspecified) | 260 nM | 300 nM | 540 nM | 490 nM | –
COc1cc2nccc(Oc3ccc(NC(=O)C(N(C(=O)c4ccc(F)cc4)c4ccccc4)C(C)(C)C)cc3F)c2cc1OC (stereo unspecified) | 7560 nM | 9270 nM | 11500 nM | 14000 nM | –
COc1cc2nccc(Oc3ccc(NC(=O)C(OC(=O)c4cccc(Cl)c4)C(C)(C)C)cc3F)c2cc1OC (stereo unspecified) | 310 nM | 390 nM | 600 nM | 860 nM | –
